Source: ChEMBL document CHEMBL2146445, “Discovery of BIIB042, a Potent, Selective, and Orally Bioavailable γ-Secretase Modulator” (ACS Med Chem Lett, 2011)
pEC50: −log10 of the molar value. Active and inactive are the calls of the source. The rule behind the calls is not given here.

Legend:
[1] = Modulation of gamma-secretase in CHO cells overexpressing APP V717 mutant assessed as reduction in amyloid beta42 level after 17 hrs by ELISA; format: cell-based; details: Cricetulus griseus
Summary of the method: (§1)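 CHO cells overexpressing APP V717F; Aβ42, Aβ40 and Aβ38 quantified together in each well by multiplex Aβ ELISA. EC50 is the mean of at least two determinations.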

CHO [2] = experiment: Modulation of gamma-secretase in CHO cells overexpressing APP V717 mutant assessed as increase in amyloid beta38 level after 17 hrs by ELISA; format: cell-based; details: Cricetulus griseus; summary of the method: as §1
CHO [3] = experiment: Modulation of gamma-secretase in CHO cells overexpressing APP V717 mutant assessed as effect on amyloid beta40 level after 17 hrs by ELISA; format: cell-based; details: Cricetulus griseus; summary of the method: as §1
Mus musculus [4] = experiment: Antialzheimer activity in CF1 mouse assessed as reduction in amyloid beta42 level in brain at 30 mg/kg, po after 4 hrs by ELISA; format: functional; design: scale not given: the % may be the effect or the level left
Summary of the method: (§2)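 Wild-type CF-1 mice received a single oral dose as a solution in ethanol:propylene glycol:10% solutol (1:1:8). Animals were sacrificed 4 h after dosing. Brain and plasma were collected for drug concentration and Aβ levels. Aβ change was expressed relative to vehicle-treated controls.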

[5] = Drug uptake in CF1 mouse brain at 30 mg/kg, po after 4 hrs; format: ADME, organism-based; design: dose 30 mg/kg, route oral; details: read-out: Drug uptake; summary of the method: as §2
[6] = Plasma concentration in CF1 mouse at 30 mg/kg, po after 4 hrs; format: ADME, organism-based; design: dose 30 mg/kg, route oral
Summary of the method: (§3)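 Wild-type (CF-1) mice given compound orally as a solution in ethanol:propylene glycol:10% solutol (1:1:8). Animals sacrificed 4 h post-dose; brain and plasma collected for drug exposure and Aβ levels.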

[7] = Drug uptake in CF1 mouse brain at 50 mg/kg, po after 4 hrs; format: ADME, organism-based; design: dose 50 mg/kg, route oral; details: read-out: Drug uptake; summary of the method: as §2
Mus musculus [8] = experiment: Antialzheimer activity in CF1 mouse assessed as reduction in amyloid beta42 level in brain at 50 mg/kg, po after 4 hrs by ELISA; format: functional; summary of the method: as §2
[9] = Plasma concentration in CF1 mouse at 50 mg/kg, po after 4 hrs; format: ADME, organism-based; design: dose 50 mg/kg, route oral; summary of the method: as §3
[10] = Modulation of gamma-secretase

| pEC50 [1] | concentration at 4 h [5] | concentration at 4 h [6] | concentration at 4 h [7] | concentration at 4 h [9] | pEC50 [10] | SMILES | Activity (CHO [2]) | Activity (CHO [3]) | Activity (Mus musculus [4]) | Activity (Mus musculus [8]) |
| --- | --- | --- | --- | --- | --- | --- | --- | --- | --- | --- |
| 5.70 | – | – | – | – | – | CC(C(=O)O)c1ccc(C(c2ccc(F)cc2)N2CCC(F)CC2)c(-c2ccc(C(F)(F)F)cc2)c1 (configuration not stated) | Active | inactive | – | – |
| 5.35 | – | – | – | – | – | CC1CCN(C(c2ccc(F)cc2)c2ccc(C(C)C(=O)O)cc2-c2cnc(C(C)(C)C)nc2)CC1 (configuration not stated) | Active | inactive | – | – |
| 6.48 | 13 µM | 20.4 µM | – | – | – | CCC(C(=O)O)c1ccc(C(c2ccc(F)cc2)N2CCC(C)CC2)c(-c2ccc(C(F)(F)F)cc2)c1 (configuration not stated) | Active | inactive | 40% | – |
| 6.24 | 10.9 µM | 25.2 µM | – | – | – | CC1CCN(C(c2ccc(C(F)(F)F)nc2)c2ccc(C(C)C(=O)O)cc2-c2ccc(C(F)(F)F)cc2)CC1 (configuration not stated) | Active | inactive | 23% | – |
| 6.00 | – | – | 0.6 µM | – | – | CC(C)CCN(Cc1ccc(CC(=O)O)cc1-c1ccc(C(F)(F)F)cc1)c1ccc(C(F)(F)F)cc1 | – | – | – | – |
| 5.85 | – | – | – | – | – | CC(C(=O)O)c1ccc(C(c2ccc(F)cc2)N2CCCCC2)c(-c2ccc(C(F)(F)F)cc2)c1 (configuration not stated) | Active | inactive | – | – |
| 6.60 | – | – | – | – | – | CCCC(C(=O)O)c1ccc(C(c2ccc(F)cc2)N2CCC(C)CC2)c(-c2ccc(C(F)(F)F)cc2)c1 (configuration not stated) | Active | inactive | – | – |
| 6.21 | 12.1 µM | 16.3 µM | – | – | – | CC(C(=O)O)c1ccc(C(c2ccc(F)cc2)N2CC3CCCC3C2)c(-c2ccc(C(F)(F)F)cc2)c1 (configuration not stated) | Active | inactive | 30% | – |
| 6.77 | 2.5 µM | 5.3 µM | – | – | – | CC(C(=O)O)c1ccc(C(c2ccc(F)cc2)N2CCCC(C)(C)C2)c(-c2ccc(C(F)(F)F)cc2)c1 (configuration not stated) | Active | inactive | 25% | – |
| 6.52 | 25.3 µM | 27.2 µM | – | – | – | CC(C(=O)O)c1ccc(C(c2ccc(F)cc2)N2CCC(C)(C)CC2)c(-c2ccc(C(F)(F)F)cc2)c1 (configuration not stated) | Active | inactive | 30% | – |
| 6.38 | 19.4 µM | 27.1 µM | – | – | – | CC1CCN(C(c2ccc(Cl)cc2)c2ccc(C(C)C(=O)O)cc2-c2ccc(C(F)(F)F)cc2)CC1 (configuration not stated) | Active | inactive | 25% | – |
| 6.25 | – | – | 1 µM | 6.3 µM | – | CC(C)(C)c1ccc(-c2cc(CC(=O)O)ccc2C(c2ccc(F)cc2)N2CCC(C(F)(F)F)CC2)cc1 (configuration not stated) | Active | inactive | – | inactive |
| 5.43 | – | – | – | – | – | CC1CCN(C(c2ccc(F)cn2)c2ccc(C(C)C(=O)O)cc2-c2ccc(C(F)(F)F)cc2)CC1 (configuration not stated) | Active | inactive | – | – |
| 6.92 | – | – | 5.7 µM | 32.2 µM | – | CC(C)CC(C(=O)O)c1ccc(C(c2ccc(F)cc2)N2CCCCC2)c(-c2ccc(C(F)(F)F)cc2)c1 (configuration not stated) | Active | inactive | – | 30% |
| 7.40 | – | – | – | – | – | CC(C)(C)CC(C(=O)O)c1ccc(C(c2ccc(F)cc2)N2CCCCC2)c(-c2ccc(C(F)(F)F)cc2)c1 (configuration not stated) | Active | inactive | – | – |
| 6.92 | – | – | – | – | – | CC1CCN(C(c2ccc(F)cc2)c2ccc(C(C(=O)O)C(C)C)cc2-c2ccc(C(F)(F)F)cc2)CC1 (configuration not stated) | Active | inactive | – | – |
| 6.74 | 14.4 µM | 21.7 µM | – | – | – | CC(C(=O)O)c1ccc(C(c2ccc(F)cc2)N2CCC(C(F)(F)F)CC2)c(-c2ccc(C(F)(F)F)cc2)c1 (configuration not stated) | Active | inactive | 40% | – |
| – | – | – | – | – | 3.52 | C[C@@H](C(=O)O)c1ccc(-c2ccccc2)c(F)c1 [TARENFLURBIL] | – | – | – | – |
| 6.74 | 14 µM | 20.5 µM | – | – | – | CC1CCN(C(c2ccc(C(F)(F)F)cc2)c2ccc(C(C)C(=O)O)cc2-c2ccc(C(F)(F)F)cc2)CC1 (configuration not stated) | Active | inactive | inactive | – |
| 6.96 | 11.8 µM | 29.6 µM | – | – | – | CC1CCN(C(c2ccc(F)cc2)c2ccc(C(CC3CC3)C(=O)O)cc2-c2ccc(C(F)(F)F)cc2)CC1 (configuration not stated) | Active | inactive | 40% | – |
| 6.41 | 3.1 µM | 10.7 µM | – | – | – | CC(C(=O)O)c1ccc(C(c2ccc(F)cc2)N2CC3CCC(C3)C2)c(-c2ccc(C(F)(F)F)cc2)c1 (configuration not stated) | Active | inactive | 25% | – |
| 6.40 | – | – | – | – | – | CC(C(=O)O)c1ccc(C(c2ccc(F)cc2)N2CCC3(CC2)CC3)c(-c2ccc(C(F)(F)F)cc2)c1 (configuration not stated) | Active | inactive | – | – |
| 5.66 | – | – | – | – | – | CC1CCN(C(c2ccc(F)cc2)c2ccc(C3(C(=O)O)CC3)cc2-c2ccc(C(F)(F)F)cc2)CC1 (configuration not stated) | Active | inactive | – | – |
| < 5.00 | – | – | – | – | – | CC(C(=O)O)c1ccc(C(c2ccc(F)cc2)N2CCN(C)CC2)c(-c2ccc(C(F)(F)F)cc2)c1 (configuration not stated) | Active | inactive | – | – |
| 6.41 | 18.4 µM | 27.2 µM | – | – | – | CC1CCN(C(c2ccc(F)cc2)c2ccc(C(C)C(=O)O)cc2-c2ccc(C(F)(F)F)cc2)CC1 (racemic) | Active | inactive | 45% | – |
| 5.64 | – | – | – | – | – | CC(C(=O)O)c1ccc(C(c2ccc(F)cc2)N2CCCC2)c(-c2ccc(C(F)(F)F)cc2)c1 (configuration not stated) | Active | inactive | – | – |
| 5.96 | – | – | 7.4 µM | 26 µM | – | O=C(O)Cc1ccc(C(c2ccc(F)cc2)N2CCC(C(F)(F)F)CC2)c(-c2ccc(C(F)(F)F)cc2)c1 (configuration not stated) | Active | inactive | – | 20% |
| 5.54 | – | – | – | – | – | CC1CCN(C(c2ccc(F)cc2)c2ccc(CC(=O)O)cc2-c2ccc(C(F)(F)F)cc2)CC1 (configuration not stated) | Active | inactive | – | – |
| 6.60 | 12 µM | 20.8 µM | – | – | – | CC1CCN(C(c2ccc(F)c(F)c2)c2ccc(C(C)C(=O)O)cc2-c2ccc(C(F)(F)F)cc2)CC1 (configuration not stated) | Active | inactive | 40% | – |
| 5.64 | – | – | – | – | – | O=C(O)Cc1ccc(C(c2ccc(F)cc2)N2CCC(C(F)(F)F)CC2)c(-c2ccc(F)cc2)c1 (configuration not stated) | Active | inactive | – | – |
